Converted amounts (≈) assume the structure as drawn. Some results are limits rather than exact numbers.

Assay [1] addresses T1, Adenosine deaminase (Bos taurus) (UniProt P56658).
T1 sequence (whole entry): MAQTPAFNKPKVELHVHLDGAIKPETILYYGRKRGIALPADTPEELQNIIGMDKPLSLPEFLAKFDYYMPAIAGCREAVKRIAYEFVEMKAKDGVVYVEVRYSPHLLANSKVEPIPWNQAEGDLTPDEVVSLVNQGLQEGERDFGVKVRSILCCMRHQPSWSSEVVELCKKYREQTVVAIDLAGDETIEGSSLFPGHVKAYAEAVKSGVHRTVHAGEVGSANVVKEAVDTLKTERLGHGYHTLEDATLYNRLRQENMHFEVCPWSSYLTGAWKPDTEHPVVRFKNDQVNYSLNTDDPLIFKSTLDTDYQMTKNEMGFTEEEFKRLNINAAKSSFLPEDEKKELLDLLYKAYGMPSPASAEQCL
Nature of the assay: Tested for inhibition against calf intestinal mucosa adenosine deaminase (ADA). Format: tissue-based. The conditions noted are these: concentration not given here. The gist of the method:
(§1)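 Calf intestinal mucosa ADA (0.003 unit) in 1 mL of 50 mM potassium phosphate, pH 7.4, at 30 °C. Substrate was 25 μM adenosine, about Km. Analogue tested at 100 μM, reported as percent inhibition.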

Assay [2] has as its system B16. Nature of the assay: Tested in vitro inhibitory activity against murine B16 melanoma cells line. Format: functional. The conditions noted are these: Mus musculus, read-out: ID50 (the source's name). An outline of the steps:
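B16 cells maintained in RPMI-1640 with 15% heat-inactivated FBS and antibiotics (doubling time 21 h); 2-3 × 10^3 cells seeded day 0, graded analogue concentrations added day 1, 3 days at 37 °C. MTT 4 h, formazan solubilized in acidic isopropanol, absorbance read; ID50 from curve fit of 12 concentrations, eight determinations each.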

In assay [3] the test system is L1210 (1565). Nature of the assay: Tested in vitro inhibitory activity against murine L 1210 leukemia cells line. Format: functional. The conditions noted are these: Mus musculus, read-out: ID50 (the source's name). The gist of the method:
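L1210 cells in RPMI-1640 with 10% heat-inactivated FBS plus mercaptoethanol (doubling time 12 h); 1 × 10^3 cells seeded day 0, graded analogue concentrations added day 1, cultured 3 days at 37 °C. Growth read by MTT reduction (4 h), formazan in acidic isopropanol; ID50 fitted from 12 concentrations × eight determinations.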

The species named for assay [4] is Homo sapiens. Nature of the assay: Evaluated for inhibition of adenosine accumulation in human erythrocytes at the concentration of 10 uM of compound. It is filed as functional. The gist of the method: (§2)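 Inhibitor-stop assay of human erythrocytes (10% suspension, v/v) at room temperature. Analogue (up to 10 μM) was preincubated with triplicate cell aliquots for 10 min, then [8-¹⁴C]adenosine was added (final 10 μM). Uptake was stopped after 0.5 s with ice-cold 750 μM dilazep and centrifugation through oil. Cell radioactivity was counted, corrected for extracellular trapping.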

Assay [5] concerns the target T1, Adenosine deaminase (Bos taurus). Nature of the assay: Tested for percentage inhibition against adenosine deaminase at the concentration 100 uM. An outline of the steps:
as §1

Assay [6] deals with B16. Nature of the assay: Compound was tested in vitro for growth inhibitory activity against murine B16 melanoma cell line. It is filed as functional. The conditions noted are these: Mus musculus, read-out: ID50 (the source's name). An outline of the steps:
(§3)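 B16 melanoma cells in RPMI-1640 with 15% heat-inactivated FBS and antibiotics, seeded at 2-3 × 10³ cells/well on day 0. Graded analogue (12 concentrations) added day 1, then 3 days at 37 °C. MTT 4 h, formazan dissolved in acidic isopropanol, absorbance read. ID50 from curve fit, eight determinations per concentration.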

Assay [7] relates to L1210 (1565). Nature of the assay: Compound was tested in vitro for growth inhibitory activity against murine L1210 leukemia cell line. It is filed as functional. The following applies: Mus musculus, read-out: ID50 (the source's name). The gist of the method:
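Murine L1210 cells in RPMI-1640 with 10% heat-inactivated FBS and mercaptoethanol, seeded at 1 × 10³ cells/well on day 0. Graded analogue (12 concentrations) added day 1, then 3 days at 37 °C. MTT 4 h, formazan dissolved in acidic isopropanol, absorbance read. ID50 from curve fit, eight determinations per concentration.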

For assay [8], the species on record is Homo sapiens. Nature of the assay: Compound was tested for the inhibition of adenosine transport into human erythrocytes. It is filed as functional. An outline of the steps: as §2
Assay [9] concerns B16. Nature of the assay: Compound was tested in vitro for growth inhibitory activity against B16 melanoma cell line. The conditions noted are these: Mus musculus, read-out: ID50 (the source's name). Format: functional. The gist of the method:
as §3

In general, inhibition refers to the relative decrease from the control value, in per cent. Low readings indicate a response near the control, high ones a response far below the control. Regarding `Nc1nncc2c1nnn2C1O[C@H](CO)[C@@H](O)[C@H]1O` (stereo partly specified), the inhibition in assay [1] was 7%. With `Nc1ccn([C@@H]2O[C@H](CO)[C@@H](O)[C@@H]2O)c(=O)n1` [CYTARABINE], the IC50 in assay [2] and in [3] was less than 0.1 µg/mL in each case. For orientation: Inhibition means the relative decrease from the control value, in per cent. `OC[C@H]1OC(n2cnc3c(NCc4ccccc4)nncc32)[C@H](O)[C@@H]1O` (stereo partly specified) registered an Inhibition in assay [4] of 45%.

For `Nc1nncc2c1ncn2[C@@H]1O[C@H](CO)[C@@H](O)[C@H]1O`, the inhibition in [5] turned out to be 15%. On to `CN(Cc1cnc2nc(N)nc(N)c2n1)c1ccc(C(=O)N[C@@H](CCC(=O)O)C(=O)O)cc1` [METHOTREXATE], for which the IC50 in [6] and in [7] was less than 0.1 µg/mL in each case.

With `OC[C@H]1OC(n2nnc3c(NCc4ccccc4)nncc32)[C@H](O)[C@@H]1O` (stereo partly specified), the Inhibition in assay [8] is on record as 34%. The IC50 in [9] came out at 35.8 µg/mL (≈ 99.9 µM). As for `O=c1[nH]cc(F)c(=O)[nH]1` [FLUOROURACIL], the IC50 in assay [2] and in assay [3] was less than 0.1 µg/mL throughout.

(Values after ChEMBL document CHEMBL1126561, “Synthesis and biological evaluation of N4-substituted imidazo- and v-triazolo[4,5-d]pyridazine nucleosides” (J Med Chem, 1993).)
